By inhibition is commonly meant the change of the read-out against control, counted positive when it falls. The half-life is how long it takes for the measured level to halve. For orientation: clearance means a measure of how efficiently the substance is removed, as volume per time. Usually Vd stands for the apparent volume that relates the amount in the body to the concentration in plasma or blood. As usually defined, the fraction unbound is free concentration divided by total concentration.

The text below walks through data of ChEMBL document CHEMBL4033794, “Discovery of Trifluoromethyl Glycol Carbamates as Potent and Selective Covalent Monoacylglycerol Lipase (MAGL) Inhibitors for Treatment of Neuroinflammation” (J Med Chem, 2018).

≈ marks a conversion by molar mass, not a printed value. Calls of active or inactive are those of the source. The rule behind the calls is not given here.

In data set [1] the test system is Mus musculus. The data set can be described thus: Anti-inflammatory activity in C57BL6J mouse assessed as reduction in LPS-induced PGE2 levels in brain at 1 mg/kg, sc administered 30 mins after LPS challenge measured at 4 hrs post LPS challenge by LC-MS/MS analysis. Format: functional, organism-based. A digest of the protocol:
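Mice given LPS 20 mg/kg IP or saline, then 1 mg/kg SC compound or vehicle 30 min later; brains collected 4 h post-LPS, homogenized in pH 2.0 PMSF/NH4OAc buffer, spiked with d4-PGE2 internal standard, acetonitrile-extracted, and PGE2 quantified by LC-MS/MS.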

The target of the next data set is T1, CYP1A2 (Homo sapiens, UniProt P05177).
T1 sequence (P05177 whole entry): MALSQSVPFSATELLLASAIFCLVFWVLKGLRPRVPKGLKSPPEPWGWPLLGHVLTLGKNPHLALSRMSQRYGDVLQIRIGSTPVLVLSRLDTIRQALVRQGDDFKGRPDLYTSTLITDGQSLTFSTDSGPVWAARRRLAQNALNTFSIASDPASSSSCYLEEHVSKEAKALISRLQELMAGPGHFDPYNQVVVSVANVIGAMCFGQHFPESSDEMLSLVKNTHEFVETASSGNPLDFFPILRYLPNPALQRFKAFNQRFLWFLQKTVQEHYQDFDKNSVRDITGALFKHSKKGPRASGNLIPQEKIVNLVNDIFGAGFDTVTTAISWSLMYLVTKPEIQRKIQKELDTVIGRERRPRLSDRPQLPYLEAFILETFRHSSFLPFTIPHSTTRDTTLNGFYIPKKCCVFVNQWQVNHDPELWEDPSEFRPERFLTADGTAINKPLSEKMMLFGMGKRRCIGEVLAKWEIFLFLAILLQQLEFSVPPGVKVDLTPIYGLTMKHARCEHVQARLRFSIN
Put plainly: Inhibition of CYP1A2 (unknown origin) at 3 uM. Format: ADME. In a few lines: (§1)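 Competitive inhibition screen of CYP3A4, 2D6, 2C9, 2C8 and 1A2 using isoform-relevant probe substrates, compound at 3 μM.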

Data set [2] is described as follows: Ratio of unbound AUClast in C57BL6J mouse brain to plasma at 1 mg/kg, sc measured up to 24 hrs post dose by HPLC-MS/MS analysis. The conditions noted are these: brain and plasma.
A further data set has as its target T2, CYP2C8 (Homo sapiens, UniProt P10632).
T2 sequence (P10632 whole entry): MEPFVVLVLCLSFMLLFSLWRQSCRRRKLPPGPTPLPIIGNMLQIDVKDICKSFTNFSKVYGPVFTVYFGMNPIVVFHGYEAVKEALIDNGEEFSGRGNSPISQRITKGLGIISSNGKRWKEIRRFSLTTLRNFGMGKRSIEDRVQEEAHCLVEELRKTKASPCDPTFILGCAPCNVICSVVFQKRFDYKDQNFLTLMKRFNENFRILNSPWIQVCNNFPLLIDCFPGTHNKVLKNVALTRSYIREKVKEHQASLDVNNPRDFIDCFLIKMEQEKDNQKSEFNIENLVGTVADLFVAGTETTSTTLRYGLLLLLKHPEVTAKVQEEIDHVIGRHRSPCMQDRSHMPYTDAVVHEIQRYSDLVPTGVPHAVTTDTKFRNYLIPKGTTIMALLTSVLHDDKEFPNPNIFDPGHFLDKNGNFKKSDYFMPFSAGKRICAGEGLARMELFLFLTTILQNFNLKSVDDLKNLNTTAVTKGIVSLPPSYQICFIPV
Put plainly: Inhibition of CYP2C8 (unknown origin) at 3 uM. Format: ADME. A digest of the protocol: as §1

Data set [3] in a line: Half life in Beagle dog at 1 mg/kg, iv administered via cephalic vein measured up to 24 hrs post dose by HPLC-MS/MS analysis. Format: ADME, organism-based, Canis lupus familiaris. To be noted: in vivo.
Data set [4] is filed under the species Mus musculus. The conditions noted are these: C57BL6J, 1 mg/kg.
Data set [5] can be described thus: Plasma clearance in non-human primate at 1 mg/kg, iv administered via cephalic vein measured up to 24 hrs post dose by HPLC-MS/MS analysis. The conditions noted are these: rhesus monkey. Format: ADME, organism-based, Macaca mulatta. A digest of the protocol:
(§2)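 Fasted male non-human primates (n = 2), fed ~1 h post-dose; 1 mg/kg IV bolus via saphenous or cephalic vein in 3% DMA/10% Solutol HS15/10% Miglyol/77% of 20% SBECD, 0.5 mL/kg. Femoral blood pre-dose and 0.083–24 h; plasma HPLC-MS/MS; non-compartmental analysis.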

Data set [6] in a line: Volume of distribution in non-human primate at 1 mg/kg, iv administered via cephalic vein measured up to 24 hrs post dose by HPLC-MS/MS analysis. Format: ADME, organism-based, Macaca mulatta. The conditions noted are these: rhesus monkey, in vivo. A digest of the protocol: as §2
Data set [7] is described as follows: Half life in Wistar Hannover rat at 1 mg/kg, iv administered as bolus dose via jugular vein cannula measured up to 24 hrs post dose by HPLC-MS/MS analysis. Format: ADME, organism-based. To be noted: in vivo. In a few lines:
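Rats (n = 2) given 1 mg/kg IV bolus via jugular vein cannula, solution in 3% DMA/10% Solutol HS15/10% Miglyol/77% of 20% SBECD in water, 1 mL/kg. Carotid cannula blood pre-dose and 0.083–24 h; plasma by HPLC-MS/MS; non-compartmental analysis.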

Data set [8] in a line: Intrinsic clearance in human hepatocytes. Format: ADME, cell-based, Hepatocyte. To be noted: read-out: CLH. A digest of the protocol: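 Substrate depletion in cryopreserved human hepatocytes; scaled intrinsic clearance in mL/min/kg.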
The target in data set [9] is T3, CES1 (liver carboxylesterase 1) (Homo sapiens, UniProt P23141).
T3 sequence (P23141 whole entry): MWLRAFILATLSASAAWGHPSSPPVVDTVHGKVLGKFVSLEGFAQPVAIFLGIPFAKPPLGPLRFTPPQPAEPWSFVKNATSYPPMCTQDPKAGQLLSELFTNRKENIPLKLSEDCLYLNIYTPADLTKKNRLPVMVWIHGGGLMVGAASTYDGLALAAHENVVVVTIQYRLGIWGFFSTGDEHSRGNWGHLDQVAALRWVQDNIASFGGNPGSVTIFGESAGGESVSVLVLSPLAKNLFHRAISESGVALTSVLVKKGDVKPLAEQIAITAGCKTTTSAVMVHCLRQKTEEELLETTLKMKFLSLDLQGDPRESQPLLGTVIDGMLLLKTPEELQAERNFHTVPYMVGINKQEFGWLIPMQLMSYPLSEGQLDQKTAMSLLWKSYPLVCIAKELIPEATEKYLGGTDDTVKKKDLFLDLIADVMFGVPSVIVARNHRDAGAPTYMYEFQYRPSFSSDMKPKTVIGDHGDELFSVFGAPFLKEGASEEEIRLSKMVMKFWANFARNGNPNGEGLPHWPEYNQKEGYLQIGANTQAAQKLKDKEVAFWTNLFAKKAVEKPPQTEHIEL
The data set can be described thus: Inhibition of human CES1 at 10 uM. A digest of the protocol: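 Panel of 42 human serine hydrolases, each exposed to inhibitor at 10 µM; activity expressed as percent inhibition.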

For data set [10], the species on record is Mus musculus. To be noted: C57BL6J, 1 mg/kg. The source holds these as a separate data set.
The next data set deals with CYP2C9 (Homo sapiens, UniProt P11712). The data set can be described thus: Inhibition of CYP2C9 (unknown origin) at 3 uM. Format: ADME. A digest of the protocol: as §1
CYP2C9, sequence (P11712 whole entry): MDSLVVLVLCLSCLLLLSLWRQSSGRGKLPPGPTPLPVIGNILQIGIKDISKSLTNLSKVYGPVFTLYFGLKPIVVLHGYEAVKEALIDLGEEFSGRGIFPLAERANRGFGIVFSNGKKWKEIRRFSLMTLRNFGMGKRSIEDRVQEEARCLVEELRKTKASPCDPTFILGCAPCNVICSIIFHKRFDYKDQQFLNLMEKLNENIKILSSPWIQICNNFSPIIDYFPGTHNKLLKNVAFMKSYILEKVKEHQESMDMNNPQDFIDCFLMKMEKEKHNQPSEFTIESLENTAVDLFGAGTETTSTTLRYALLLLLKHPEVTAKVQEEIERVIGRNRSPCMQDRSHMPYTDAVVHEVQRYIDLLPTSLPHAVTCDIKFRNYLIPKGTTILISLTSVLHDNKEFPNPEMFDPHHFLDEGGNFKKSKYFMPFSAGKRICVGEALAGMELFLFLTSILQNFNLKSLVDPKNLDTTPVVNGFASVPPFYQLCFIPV
Data set [11] can be described thus: Kinetic solubility of the compound at pH 7.4. The conditions noted are these: buffer, read-out: Kinetic_solubility. Format: physicochemical.
A short description of data set [12]: Unbound fraction in C57BL6J mouse plasma at 1 mg/kg, sc measured up to 24 hrs post dose by HPLC-MS/MS analysis. Format: ADME, organism-based.
In the next data set the target is CYP3A4 (Homo sapiens, UniProt P08684). The data set can be described thus: Inhibition of CYP3A4 (unknown origin) at 3 uM. Format: ADME. In a few lines: as §1
CYP3A4, sequence (P08684 whole entry): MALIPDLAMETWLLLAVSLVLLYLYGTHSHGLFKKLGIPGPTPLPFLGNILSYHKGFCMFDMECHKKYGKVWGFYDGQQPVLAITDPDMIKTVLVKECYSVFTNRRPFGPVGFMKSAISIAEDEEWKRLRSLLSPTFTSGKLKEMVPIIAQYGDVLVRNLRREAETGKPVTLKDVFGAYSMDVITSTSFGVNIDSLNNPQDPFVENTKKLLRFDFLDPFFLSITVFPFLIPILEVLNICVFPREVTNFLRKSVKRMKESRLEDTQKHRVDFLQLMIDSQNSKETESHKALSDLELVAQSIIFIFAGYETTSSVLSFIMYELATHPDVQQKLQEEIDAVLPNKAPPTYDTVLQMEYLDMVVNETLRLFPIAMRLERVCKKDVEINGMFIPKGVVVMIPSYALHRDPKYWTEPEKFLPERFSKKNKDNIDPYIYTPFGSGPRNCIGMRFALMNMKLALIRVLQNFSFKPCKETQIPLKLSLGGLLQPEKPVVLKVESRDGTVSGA

Turning to `O=C(O[C@H](CO)C(F)(F)F)N1C[C@@H]2[C@H](C1)[C@H]2c1ccn(-c2ccc(F)cc2)n1`, the result with Mus musculus [1] was Active. Besides, the inhibition at 3 µM at CYP1A2, against CYP2C8, on CYP2C9 and at CYP3A4 was below 10% each time. Further, the Kp uu at 24 h in data set [2] turned out to be 1.4. The half-life in data set [3] was 102 min; in [7], 78 min. Moreover, the inhibition entry in the data set listed under Mus musculus [4] and in the data set listed under Mus musculus [10] was “Active” throughout. In [5], the clearance worked out at 16 mL/min/kg. Besides, the Vd in data set [6] is 1.5 L/kg. Also, the CLint scaled in data set [8] turned out to be 52 mL/min/kg. Also, 10 µM produced 80% inhibition in [9]. The solubility kinetic in data set [11] was determined as 115 µM (≈ 45.9 µg/mL). The fraction unbound at 24 h in data set [12] turned out to be 0.0135.
